Measurements as given in ChEMBL document CHEMBL4043101, “Potent haloperidol derivatives covalently binding to the dopamine D2 receptor” (Bioorg Med Chem, 2017).

Tests used:
[1] = Displacement of [3H]spiperone from human dopamine D4.4 receptor expressed in CHO cell membranes by radioligand binding assay
Procedure, shortened: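 Competition binding used membranes from CHO cells stably expressing human D4.4R, at 4-10 µg protein/tube, with [3H]spiperone final 0.15-0.30 nM (KD 0.14-0.25 nM, Bmax 1000-1700 […]). Nonspecific binding was defined with 10 µM haloperidol. Ki was obtained by sigmoid fit to IC50 and then Cheng-Prusoff. Each Ki is the mean of two independent experiments, each run in triplicate.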

[2] = system: D(2) dopamine receptor (Homo sapiens), P14416 [L94C]; experiment: Irreversible inhibition of [3H]spiperone binding to human D2short receptor L2.64C mutant expressed in HEK293T cell membranes assessed as covalent binding at 5 and 20 uM incubated for 120 mins followed by compound wash out by radioligand depletion assay; set-up: scale not given: the % may be the effect or the level left; conditions: HEK-293T
D(2) dopamine receptor (Homo sapiens), P14416 [L94C], sequence (P14416 whole entry L94C): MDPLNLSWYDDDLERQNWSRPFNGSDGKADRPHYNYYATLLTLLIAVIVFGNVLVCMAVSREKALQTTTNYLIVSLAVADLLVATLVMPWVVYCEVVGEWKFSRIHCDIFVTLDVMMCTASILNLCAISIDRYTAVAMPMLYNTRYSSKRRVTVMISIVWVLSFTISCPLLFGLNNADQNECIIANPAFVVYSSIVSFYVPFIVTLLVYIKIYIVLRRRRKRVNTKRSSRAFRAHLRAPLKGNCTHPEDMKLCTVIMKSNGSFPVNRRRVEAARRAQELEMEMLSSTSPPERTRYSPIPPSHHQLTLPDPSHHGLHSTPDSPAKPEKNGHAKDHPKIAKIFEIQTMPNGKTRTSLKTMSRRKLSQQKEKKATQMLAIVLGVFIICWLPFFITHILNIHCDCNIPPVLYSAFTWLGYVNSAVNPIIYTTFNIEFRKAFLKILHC
Procedure, shortened: (§1)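 For screening, membranes from HEK 293T cells expressing the D2short L2.64C mutant (50 µg/mL protein) were preincubated with compound for 120 min at 37 °C in pH 7.4 Tris buffer. The reference, haloperidol, was used at 20 nM. Membranes were centrifuged and washed four times for 30 min each. Residual specific [3H]spiperone binding was normalized to nonspecific 0% and total 100%. Values are the mean of 2-4 experiments, each in quadruplicate, ±SD.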

[3] = species on record: Homo sapiens; experiment: Selectivity index, ratio of Ki for human D3 receptor expressed in CHO cell membranes to Ki for human D2short receptor expressed in CHO cell membranes; assay type: cell-based
Procedure, shortened: (§2)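 Ratios of Ki values from [3H]spiperone competition binding on CHO membranes stably expressing human D2short, D3 or D4.4 receptors. The D3 and D4 Ki values are each divided by the D2short Ki.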

[4] = target: D(3) dopamine receptor (Homo sapiens, UniProt P35462); experiment: Displacement of [3H]spiperone from human D3 receptor expressed in CHO cell membranes by radioligand binding assay
D(3) dopamine receptor, sequence (P35462 whole entry): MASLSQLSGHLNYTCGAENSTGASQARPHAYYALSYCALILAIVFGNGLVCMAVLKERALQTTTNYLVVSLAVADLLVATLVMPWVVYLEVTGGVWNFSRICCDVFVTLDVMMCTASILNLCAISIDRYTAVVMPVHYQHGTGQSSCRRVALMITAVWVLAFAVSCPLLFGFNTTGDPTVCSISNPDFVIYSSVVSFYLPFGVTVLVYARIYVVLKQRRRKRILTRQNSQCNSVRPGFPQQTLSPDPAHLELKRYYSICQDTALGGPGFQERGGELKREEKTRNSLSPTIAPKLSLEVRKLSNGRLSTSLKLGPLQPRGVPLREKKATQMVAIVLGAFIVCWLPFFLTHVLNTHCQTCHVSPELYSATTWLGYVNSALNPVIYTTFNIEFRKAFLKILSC

[5] = system: HEK-293T; experiment: Inhibition of [3H]spiperone binding to human D2short receptor L2.64C mutant expressed in HEK293T cell membranes at 2 and 5 uM incubated for 120 mins by radioligand depletion assay
[6] = species on record: Homo sapiens; experiment: Selectivity index, ratio of Ki for human dopamine D4.4 receptor expressed in CHO cell membranes to Ki for human D2short receptor expressed in CHO cell membranes; assay type: cell-based; procedure, shortened: as §2
[7] = Displacement of [3H]spiperone from human D2short receptor L2.64C mutant expressed in HEK293T cell membranes by radioligand binding assay; conditions: hek-293t
Procedure, shortened: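 Membranes from HEK 293T cells transiently transfected with the mutant receptor in pcDNA3.1 were used for competition binding against [3H]spiperone (81 Ci/mmol), final 0.15-0.30 nM. Nonspecific binding was defined with 10 µM haloperidol. Protein was measured by Lowry with a BSA standard. IC50 came from a sigmoid nonlinear fit and was converted to Ki by Cheng-Prusoff.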

[8] = target: T1, D(2) dopamine receptor (Homo sapiens, UniProt P14416); experiment: Displacement of [3H]spiperone from human D2short receptor expressed in CHO cell membranes by radioligand binding assay
T1 sequence (P14416 whole entry): as the sequence (P14416 whole entry L94C) above, with C94L counted along it

[9] = system: D(2) dopamine receptor (Homo sapiens), P14416 [L94C]; experiment: Irreversible inhibition of [3H]spiperone binding to human D2short receptor L2.64C mutant expressed in HEK293T cell membranes at 5 uM incubated for 120 mins followed by compound wash out by radioligand depletion assay; conditions: HEK-293T; procedure, shortened: as §1
[10] = species on record: Homo sapiens; experiment: Selectivity index, ratio of Ki for human D2short receptor expressed in CHO cell membranes to Ki for human D2short receptor L2.64C mutant expressed in HEK293T cell membranes; assay type: cell-based
Procedure, shortened: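 Ratio of the D2short Ki from CHO membranes to the Ki measured at the transiently expressed L2.64C mutant in HEK 293T membranes. Both Ki values come from [3H]spiperone competition binding with Cheng-Prusoff conversion.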

[11] = system: HEK-293T; experiment: Inhibition of [3H]spiperone binding to human D2short receptor L2.64C mutant expressed in HEK293T cell membranes at 2 and 5 uM incubated for 30 mins by radioligand depletion assay
[12] = target: T1, D(2) dopamine receptor; experiment: Displacement of [3H]spiperone from human D2long receptor expressed in CHO cell membranes by radioligand binding assay
[13] = system: D(2) dopamine receptor (Homo sapiens), P14416 [L94C]; experiment: Irreversible inhibition of [3H]spiperone binding to human D2short receptor L2.64C mutant expressed in HEK293T cell membranes incubated for 120 mins followed by compound wash out by radioligand depletion assay; conditions: HEK-293T; procedure, shortened: as §1
[14] = system: D(2) dopamine receptor (Homo sapiens), P14416 [L94C]; experiment: Irreversible inhibition of [3H]spiperone binding to human D2short receptor L2.64C mutant expressed in HEK293T cell membranes at 20 uM incubated for 120 mins followed by compound wash out by radioligand depletion assay; conditions: HEK-293T; procedure, shortened: as §1
[15] = system: D(2) dopamine receptor (Homo sapiens), P14416 [L94C]; experiment: Irreversible inhibition of [3H]spiperone binding to human D2short receptor L2.64C mutant expressed in HEK293T cell membranes assessed as remaining [3H]spiperone binding at 5 and 20 uM incubated for 120 mins followed by compound wash out by radioligand depletion assay; conditions: HEK-293T; procedure, shortened: as §1
[16] = system: D(2) dopamine receptor (Homo sapiens), P14416 [L94C]; experiment: Irreversible inhibition of [3H]spiperone binding to human D2short receptor L2.64C mutant expressed in HEK293T cell membranes at 1 uM incubated for 120 mins followed by compound wash out by radioligand depletion assay; conditions: HEK-293T; procedure, shortened: as §1
[17] = system: D(2) dopamine receptor (Homo sapiens), P14416 [L94C]; experiment: Irreversible inhibition of [3H]spiperone binding to human D2short receptor L2.64C mutant expressed in HEK293T cell membranes at 10 uM incubated for 120 mins followed by compound wash out by radioligand depletion assay; conditions: HEK-293T; procedure, shortened: as §1
[18] = system: HEK-293T; experiment: Inhibition of [3H]spiperone binding to human D2short receptor L2.64C mutant expressed in HEK293T cell membranes at 2 and 5 uM incubated for 240 mins by radioligand depletion assay
[19] = system: HEK-293T; experiment: Inhibition of [3H]spiperone binding to human D2short receptor L2.64C mutant expressed in HEK293T cell membranes at 1 and 5 uM incubated for 30 mins by radioligand depletion assay
Procedure, shortened: (§3)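 For kinetics, mutant receptor membranes from HEK 293T cells (50 µg/mL protein) were preincubated with compound at two concentrations for 15 to 240 min, at 37 °C, pH 7.4. The buffer was Tris/EDTA/MgCl2/bacitracin/trypsin inhibitor. Incubation was stopped by centrifugation, then membranes were washed four times (30 min resuspension each). Remaining specific [3H]spiperone binding was then measured, with 10 µM haloperidol defining nonspecific binding. Data were normalized to nonspecific 0% and total 100%.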

[20] = system: HEK-293T; experiment: Inhibition of [3H]spiperone binding to human D2short receptor L2.64C mutant expressed in HEK293T cell membranes at 1 and 5 uM incubated for 240 mins by radioligand depletion assay; conditions: in the assay text read “120 mins” for “240 mins”; procedure, shortened: as §3

SMILES	Activity [2] [%]	Ki [4] [nM]	Ki [8] [nM]	inhibition [9] [%]	Ki [12] [nM]	inhibition [13]	inhibition [14] [%]	Activity [15] [%]	inhibition [16] [%]	inhibition [17] [%]	Ki [1] [nM]	Ratio Ki [3]	inhibition [5] [%]	Ratio Ki [6]	Ki [7] [nM]	Ratio Ki [10]	inhibition [11] [%]	inhibition [18] [%]	inhibition [19] [%]	inhibition [20] [%]
O=C(CCCN1CCC(O)(c2ccc(Cl)cc2)CC1)c1ccc(F)cc1 [HALOPERIDOL]	–	–	–	–	–	–	–	–	–	–	7.2	–	–	–	–	–	–	–	–	–
O=C(NCCN1CCC(O)(c2ccc(Cl)cc2)CC1)NCCN1C(=O)C=CC1=O	> 90	690	1500	60 to 85	2200	Dose-dependent effect	70 to 95	5	–	–	> 50000	0.46	> 90	> 33	860	1.7	70 to 85	–	–	–
COc1cc(CCN2CCC(O)(c3ccc(Cl)cc3)CC2)ccc1OCCCSSCCN	> 90	600	940	60 to 85	1000	Dose-dependent effect	70 to 95	10	–	–	1500	0.63	–	1.6	850	1.1	87	85	–	–
COc1cc(CCN2CCC(O)(c3ccc(Cl)cc3)CC2)ccc1OCCSSCCN	–	390	1500	60 to 85	1500	Dose-dependent effect	70 to 95	–	–	–	1100	0.26	–	0.73	550	2.7	72	82	–	–

Continued, in another order:

Activity [2] [%]	Ki [4] [nM]	Ki [8] [nM]	inhibition [9] [%]	Ki [12] [nM]	inhibition [13]	inhibition [14] [%]	Activity [15] [%]	inhibition [16] [%]	inhibition [17] [%]	SMILES	Ki [1] [nM]	Ratio Ki [3]	inhibition [5] [%]	Ratio Ki [6]	Ki [7] [nM]	Ratio Ki [10]	inhibition [11] [%]	inhibition [18] [%]	inhibition [19] [%]	inhibition [20] [%]
–	140	73	–	240	Dose-dependent effect	–	–	20	< 70	O=C(CCCN1CCC(O)(c2ccc(Cl)cc2)CC1)c1ccc(OCCSSCCO)cc1	970	1.9	–	13	330	0.22	–	–	–	–
–	210	140	70 to 95	260	Dose-dependent effect	–	–	60 to 85	–	[N-]=[N+]=NCCSSCCn1cc(C(=O)CCCN2CCC(O)(c3ccc(Cl)cc3)CC2)nn1	3200	1.5	–	23	320	0.44	–	–	80	86
